The target in data set [1] is Metabotropic glutamate receptor 1 (Homo sapiens, UniProt Q13255). Nature of the data set: Tested for in vitro antagonistic activity against Metabotropic glutamate receptor 1. Format: functional. The method, boiled down: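 Ca2+ flux assay at mGlu1a, with compounds tested in both agonist and antagonist modes. Initial screen at 10 µM; concentration-response curves generated where inhibition was seen.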

Data set [2] can be described thus: LogD value was determined. The data set is classed as physicochemical. The conditions noted are these: octanol/water. The method, boiled down:
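log D determined by an HPLC method.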

In data set [3] the target is T1, Amine oxidase [flavin-containing] A (Mus musculus, UniProt Q64133).
T1 sequence (Q64133 whole entry): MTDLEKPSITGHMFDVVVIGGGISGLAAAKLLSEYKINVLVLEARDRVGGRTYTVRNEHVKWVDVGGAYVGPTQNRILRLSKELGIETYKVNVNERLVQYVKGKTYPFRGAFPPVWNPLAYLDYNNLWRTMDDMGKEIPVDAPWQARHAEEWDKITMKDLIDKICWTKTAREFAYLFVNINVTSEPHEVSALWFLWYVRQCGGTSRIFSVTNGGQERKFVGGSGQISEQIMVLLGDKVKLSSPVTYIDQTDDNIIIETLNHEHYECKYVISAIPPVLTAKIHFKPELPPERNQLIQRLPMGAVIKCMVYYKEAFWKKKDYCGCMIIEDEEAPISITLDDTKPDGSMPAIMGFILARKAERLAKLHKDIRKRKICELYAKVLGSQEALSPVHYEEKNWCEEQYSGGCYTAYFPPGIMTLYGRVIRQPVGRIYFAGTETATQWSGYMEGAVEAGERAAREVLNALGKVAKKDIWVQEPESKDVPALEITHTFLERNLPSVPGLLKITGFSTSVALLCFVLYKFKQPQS
Nature of the data set: Tested for in vitro antagonistic activity against Monoamine oxidase. Format: functional. The method, boiled down: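 Radioligand displacement of [125I]RTI-55 ([125I]methyl (1R,2S,3S,5S)-3-(4-iodophenyl)-8-methyl-8-azabicyclo[3.2.1]octane-2-carboxylate) from MAO-A. Compounds were first screened at 10 µM.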

Data set [4] has as its system Rattus norvegicus. The data set is described as follows: Amount in vivo in rat cerebrospinal fluid (CSF) after oral dose of 30 mg/Kg. The conditions noted are these: read-out: CSF levels.
Data set [5] has as its system Rattus norvegicus. The data set is described as follows: Amount in vivo in rat brain after intraperitoneal dose of 3 mg/Kg. The data set is classed as ADME, organism-based. The conditions noted are these: ip, read-out: Brain level. The method, boiled down:
(§1)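 Rats given 3 mg/kg ip; brain (hippocampus) and plasma drug levels measured 1 h after dosing. Mean ± SEM, n = rats per group.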

Data set [6] in a line: (§2) Amount in vivo in rat plasma after intraperitoneal dose of 3 mg/Kg. Format: ADME, organism-based. The conditions noted are these: ip, read-out: Plasma level. The method, boiled down:
as §1

The target in data set [7] is T2, Glutamate receptor ionotropic, NMDA 2B (Homo sapiens, UniProt Q05586+Q13224). Nature of the data set: Tested for in vitro antagonistic activity against human N-methyl-D-aspartate glutamate receptor 2B. The data set is classed as functional. A digest of the protocol:
(§3)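 Cell line stably expressing recombinant human NR1A/2B NMDA receptors. Inhibition of NMDA/glycine-evoked rise in intracellular Ca2+. Six-point concentration-response curve with 8-22 cells per concentration.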

Data set [8] concerns Rattus norvegicus. The data set is described as follows: In vivo intraperitoneal effective dose to block fear conditioning in rats was determined by FPS (fear potentiated startle) model of anxiety. The data set is classed as functional. The conditions noted are these: ip. A digest of the protocol: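 Fear-potentiated startle anxiety model in rats. Compound given ip and measurement taken 1 h after administration. 8 rats/group. ED50 reported as mean, with ED50 values from individual experiments (95% confidence interval).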

The target in data set [9] is Metabotropic glutamate receptor 5 (Homo sapiens, UniProt P41594). Nature of the data set: Tested in vitro against human recombinant Metabotropic glutamate receptor 5 stably expressed in LtK cells by [Ca2+] flux assay using glutamate as agonist.
Sequence of Metabotropic glutamate receptor 5 (Homo sapiens, UniProt P41594) (P41594 whole entry): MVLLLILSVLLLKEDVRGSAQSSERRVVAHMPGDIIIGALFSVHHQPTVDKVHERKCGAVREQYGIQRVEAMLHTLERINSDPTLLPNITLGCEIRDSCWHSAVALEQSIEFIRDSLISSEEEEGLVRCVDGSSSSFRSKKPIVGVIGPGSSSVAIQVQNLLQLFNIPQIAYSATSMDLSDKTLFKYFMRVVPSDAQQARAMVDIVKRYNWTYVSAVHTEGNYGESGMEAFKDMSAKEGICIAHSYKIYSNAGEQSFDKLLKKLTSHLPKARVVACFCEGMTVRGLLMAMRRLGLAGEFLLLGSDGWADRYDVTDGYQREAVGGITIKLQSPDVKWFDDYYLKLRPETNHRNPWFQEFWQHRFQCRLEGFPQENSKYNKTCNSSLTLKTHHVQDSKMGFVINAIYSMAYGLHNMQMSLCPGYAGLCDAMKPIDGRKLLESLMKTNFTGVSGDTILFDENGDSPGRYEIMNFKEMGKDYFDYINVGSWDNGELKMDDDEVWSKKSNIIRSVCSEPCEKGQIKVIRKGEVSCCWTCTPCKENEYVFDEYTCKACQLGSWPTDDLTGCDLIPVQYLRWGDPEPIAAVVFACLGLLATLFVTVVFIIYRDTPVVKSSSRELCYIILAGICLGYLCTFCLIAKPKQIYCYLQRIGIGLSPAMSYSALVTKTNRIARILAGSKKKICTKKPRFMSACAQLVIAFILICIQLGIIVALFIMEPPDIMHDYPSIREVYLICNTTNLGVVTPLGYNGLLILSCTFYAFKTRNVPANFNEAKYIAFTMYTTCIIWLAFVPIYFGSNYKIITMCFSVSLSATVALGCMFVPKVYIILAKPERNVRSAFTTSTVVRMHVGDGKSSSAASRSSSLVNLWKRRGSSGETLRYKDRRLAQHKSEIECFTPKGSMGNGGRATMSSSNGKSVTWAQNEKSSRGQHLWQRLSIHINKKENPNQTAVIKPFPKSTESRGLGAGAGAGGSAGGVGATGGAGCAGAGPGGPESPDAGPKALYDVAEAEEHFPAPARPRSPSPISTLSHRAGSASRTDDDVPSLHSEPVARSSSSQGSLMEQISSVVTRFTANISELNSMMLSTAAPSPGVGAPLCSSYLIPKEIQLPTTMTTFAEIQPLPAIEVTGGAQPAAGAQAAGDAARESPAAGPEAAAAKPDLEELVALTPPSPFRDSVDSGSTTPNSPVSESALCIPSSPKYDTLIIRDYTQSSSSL
The target in data set [10] is Metabotropic glutamate receptor 5 (Rattus norvegicus, UniProt P31424). Nature of the data set: Tested for displacement of [3H]3-methoxy-5-(pyridin-2-ylethynyl) pyridine from Metabotropic glutamate receptor 5 in rat cortical membrane. The data set is classed as cell membranes. A digest of the protocol:
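Rat cortical membranes; displacement of [3H]-3-methoxy-5-(pyridin-2-ylethynyl)pyridine bound to native mGlu5. Geometric mean with standard deviation and number of replicates.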

The target in data set [11] is T1, Amine oxidase [flavin-containing] A. The data set is described as follows: Tested for in vitro antagonistic activity against Monoamine oxidase A. The data set is classed as functional. The method, boiled down: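 Displacement of [125I]RTI-55 binding at MAOA. IC50 given with range in parentheses. Initial screen at 10 µM, followed by concentration-response curves where inhibition was detected.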

Data set [12] concerns Rattus norvegicus. The data set is described as §2. Format: ADME, organism-based. The conditions noted are these: ip, read-out: Plasma level. A digest of the protocol: as §1
Data set [13] concerns the target T2, Glutamate receptor ionotropic, NMDA 2B. The data set is described as follows: Tested for in vitro antagonistic activity against recombinant human N-methyl-D-aspartate glutamate receptor 2B. The data set is classed as functional. A digest of the protocol: as §3

SMILES strings stand for the structures.

Sequence of Metabotropic glutamate receptor 5 (Rattus norvegicus, UniProt P31424) (P31424 whole entry): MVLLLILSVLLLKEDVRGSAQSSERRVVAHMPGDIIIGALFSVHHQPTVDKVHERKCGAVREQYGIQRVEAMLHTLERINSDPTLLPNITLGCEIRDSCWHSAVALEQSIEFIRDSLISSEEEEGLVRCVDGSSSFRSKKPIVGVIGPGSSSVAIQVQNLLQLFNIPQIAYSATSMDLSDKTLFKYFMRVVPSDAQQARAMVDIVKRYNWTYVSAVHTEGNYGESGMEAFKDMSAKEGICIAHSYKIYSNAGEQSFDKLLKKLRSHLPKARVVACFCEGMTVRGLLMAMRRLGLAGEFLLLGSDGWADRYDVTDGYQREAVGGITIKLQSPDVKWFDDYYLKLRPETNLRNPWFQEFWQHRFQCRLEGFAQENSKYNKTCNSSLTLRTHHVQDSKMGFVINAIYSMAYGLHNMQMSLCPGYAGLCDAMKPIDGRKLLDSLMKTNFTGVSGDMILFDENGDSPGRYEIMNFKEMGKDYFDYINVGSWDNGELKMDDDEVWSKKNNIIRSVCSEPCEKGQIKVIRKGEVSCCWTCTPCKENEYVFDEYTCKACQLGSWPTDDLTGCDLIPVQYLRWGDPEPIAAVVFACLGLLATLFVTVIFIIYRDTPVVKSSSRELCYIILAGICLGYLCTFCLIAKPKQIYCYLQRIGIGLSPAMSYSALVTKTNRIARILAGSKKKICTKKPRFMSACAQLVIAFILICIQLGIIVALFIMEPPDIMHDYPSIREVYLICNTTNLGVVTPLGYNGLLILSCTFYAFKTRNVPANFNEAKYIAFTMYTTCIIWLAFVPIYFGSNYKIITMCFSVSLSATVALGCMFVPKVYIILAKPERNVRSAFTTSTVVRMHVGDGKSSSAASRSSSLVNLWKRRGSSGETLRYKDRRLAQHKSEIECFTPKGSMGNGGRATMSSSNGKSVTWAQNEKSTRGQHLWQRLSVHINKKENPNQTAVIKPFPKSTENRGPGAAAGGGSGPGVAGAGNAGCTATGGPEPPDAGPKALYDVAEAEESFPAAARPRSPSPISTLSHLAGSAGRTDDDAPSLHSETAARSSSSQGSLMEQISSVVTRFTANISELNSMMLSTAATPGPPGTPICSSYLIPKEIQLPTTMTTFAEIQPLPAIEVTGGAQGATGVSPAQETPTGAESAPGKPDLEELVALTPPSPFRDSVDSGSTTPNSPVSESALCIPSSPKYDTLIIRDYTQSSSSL
Sequence of Metabotropic glutamate receptor 1 (Q13255 whole entry): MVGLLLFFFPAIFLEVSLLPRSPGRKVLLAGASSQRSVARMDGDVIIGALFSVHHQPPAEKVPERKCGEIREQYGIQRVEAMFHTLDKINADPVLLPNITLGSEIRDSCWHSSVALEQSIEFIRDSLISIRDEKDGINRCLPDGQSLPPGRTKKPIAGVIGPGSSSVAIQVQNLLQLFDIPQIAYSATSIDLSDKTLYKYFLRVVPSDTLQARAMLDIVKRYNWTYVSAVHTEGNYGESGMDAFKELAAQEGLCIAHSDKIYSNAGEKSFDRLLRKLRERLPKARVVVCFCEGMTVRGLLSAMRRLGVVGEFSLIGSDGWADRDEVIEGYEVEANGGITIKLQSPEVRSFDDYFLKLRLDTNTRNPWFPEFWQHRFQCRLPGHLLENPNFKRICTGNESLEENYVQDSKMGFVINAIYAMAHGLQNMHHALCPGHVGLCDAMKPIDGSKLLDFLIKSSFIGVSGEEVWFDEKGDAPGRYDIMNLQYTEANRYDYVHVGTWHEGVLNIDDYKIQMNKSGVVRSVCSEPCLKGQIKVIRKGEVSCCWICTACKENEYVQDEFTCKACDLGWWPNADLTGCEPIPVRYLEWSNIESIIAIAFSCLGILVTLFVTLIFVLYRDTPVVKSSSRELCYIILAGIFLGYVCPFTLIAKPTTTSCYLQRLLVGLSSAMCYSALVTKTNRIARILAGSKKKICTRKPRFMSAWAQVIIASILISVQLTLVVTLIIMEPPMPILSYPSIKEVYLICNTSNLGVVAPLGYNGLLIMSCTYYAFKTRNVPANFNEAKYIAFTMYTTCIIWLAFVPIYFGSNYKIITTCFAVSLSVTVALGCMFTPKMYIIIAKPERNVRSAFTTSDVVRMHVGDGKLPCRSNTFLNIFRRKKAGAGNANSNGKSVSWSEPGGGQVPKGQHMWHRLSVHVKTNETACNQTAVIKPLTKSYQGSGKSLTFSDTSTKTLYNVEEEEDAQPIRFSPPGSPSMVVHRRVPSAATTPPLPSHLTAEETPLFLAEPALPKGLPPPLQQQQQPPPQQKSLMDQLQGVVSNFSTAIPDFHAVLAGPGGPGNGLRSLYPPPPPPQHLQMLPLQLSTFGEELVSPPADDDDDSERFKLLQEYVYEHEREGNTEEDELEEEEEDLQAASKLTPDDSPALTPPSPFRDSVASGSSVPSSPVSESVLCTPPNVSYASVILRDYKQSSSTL
T2 sequence (Q13224 whole entry, one chain of several): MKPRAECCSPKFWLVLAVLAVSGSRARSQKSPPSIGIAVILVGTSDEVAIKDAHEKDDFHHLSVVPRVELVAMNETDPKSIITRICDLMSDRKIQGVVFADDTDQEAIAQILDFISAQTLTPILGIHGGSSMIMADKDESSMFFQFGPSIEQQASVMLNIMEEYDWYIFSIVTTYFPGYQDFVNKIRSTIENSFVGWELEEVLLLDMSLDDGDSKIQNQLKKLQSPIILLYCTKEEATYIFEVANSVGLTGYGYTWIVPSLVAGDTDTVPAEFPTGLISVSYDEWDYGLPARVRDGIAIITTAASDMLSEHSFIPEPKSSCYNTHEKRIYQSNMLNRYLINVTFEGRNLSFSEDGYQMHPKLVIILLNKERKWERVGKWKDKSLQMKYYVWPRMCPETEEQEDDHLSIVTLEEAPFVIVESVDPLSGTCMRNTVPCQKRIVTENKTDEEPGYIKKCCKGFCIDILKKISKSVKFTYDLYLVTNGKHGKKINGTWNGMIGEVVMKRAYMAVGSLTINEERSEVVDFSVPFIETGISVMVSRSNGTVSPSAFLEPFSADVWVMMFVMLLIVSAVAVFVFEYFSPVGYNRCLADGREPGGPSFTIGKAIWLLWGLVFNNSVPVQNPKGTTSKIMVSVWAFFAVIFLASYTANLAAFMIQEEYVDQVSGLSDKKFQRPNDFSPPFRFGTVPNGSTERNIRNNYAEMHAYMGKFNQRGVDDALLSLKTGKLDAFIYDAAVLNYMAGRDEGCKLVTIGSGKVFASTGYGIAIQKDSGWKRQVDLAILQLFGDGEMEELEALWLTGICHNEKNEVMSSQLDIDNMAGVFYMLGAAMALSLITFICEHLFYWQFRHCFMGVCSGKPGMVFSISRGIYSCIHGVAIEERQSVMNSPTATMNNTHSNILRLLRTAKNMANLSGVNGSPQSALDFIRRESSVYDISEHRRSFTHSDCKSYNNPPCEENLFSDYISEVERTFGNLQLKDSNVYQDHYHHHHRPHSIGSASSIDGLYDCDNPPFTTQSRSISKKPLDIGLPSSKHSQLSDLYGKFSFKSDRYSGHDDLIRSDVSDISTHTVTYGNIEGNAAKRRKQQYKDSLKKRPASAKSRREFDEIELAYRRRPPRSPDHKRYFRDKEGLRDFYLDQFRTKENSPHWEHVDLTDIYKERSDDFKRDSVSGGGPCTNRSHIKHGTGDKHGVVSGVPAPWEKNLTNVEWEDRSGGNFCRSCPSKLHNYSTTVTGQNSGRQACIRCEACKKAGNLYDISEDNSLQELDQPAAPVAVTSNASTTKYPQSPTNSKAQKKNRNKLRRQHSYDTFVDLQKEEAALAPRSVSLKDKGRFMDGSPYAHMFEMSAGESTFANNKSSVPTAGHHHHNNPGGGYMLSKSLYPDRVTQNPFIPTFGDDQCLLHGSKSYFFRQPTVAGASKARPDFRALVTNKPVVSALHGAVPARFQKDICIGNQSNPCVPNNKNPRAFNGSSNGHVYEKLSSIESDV

A word on the IC50: it is the concentration that gives 50% inhibition. For orientation: logD means lipophilicity at a set pH, counting ionised and neutral species. By ED50 is commonly meant the dose at which the effect has come halfway, by size or by number of responders. On to `Cc1cccc(C#Cc2ccccc2)n1`, for which the concentration for half-maximal inhibition (IC50) is more than 100000 nM in data set [1], 8000 nM in data set [3] and 18000 nM in [7]. The log distribution coefficient (logD) in data set [2] worked out at 3.5. For the same compound, the figures for the concentration in data set [4], in [5] and in [6] were 210 nM, 830 nM and 390 nM, respectively. Besides, the ED50 in [8] amounted to 5 mg/kg.

By Ki is commonly meant the equilibrium dissociation constant of an inhibitor or competing ligand from its target. Take `C(#Cc1cscn1)c1ccccc1`: the logD in [2] stood at 2.6. For the same compound, in [9], the IC50 worked out at 97 nM. The same compound gave an inhibition constant (Ki) in data set [10] of 142 nM.

`C(#Cc1nccs1)c1ccccc1` registered a log distribution coefficient (logD) in data set [2] of 3.2. Besides, in [9], the 50% inhibitory concentration (IC50) was 81 nM. The Ki in [10] came to 153 nM.

Regarding `Cc1csc(C#Cc2ccccc2)n1`, the logD in data set [2] came to 2.6. Besides, the half-inhibitory concentration (IC50) in data set [9] came to 13 nM. Further, the Ki in data set [10] was 32 nM.

On to `Cc1nc(C#Cc2ccccc2)cs1`, for which the logD in [2] worked out at 3.3. Also, the half-inhibitory concentration (IC50) in [9] turned out to be 6 nM. Further, the inhibitory constant (Ki) in [10] worked out at 6 nM.

As to `Cc1nc(C#Cc2ccncc2)cs1`, in [2], the logD amounted to 2.1. In data set [9], the IC50 amounted to 122 nM. Further, in data set [10], the inhibitory constant (Ki) is 214 nM.

Consider `Cc1nc(C#Cc2cccnc2)cs1`, for which the concentration for half-maximal inhibition (IC50) is 30000 nM in [11], more than 100000 nM in [1] and more than 300000 nM in data set [13]. Further, in data set [2], the logD turned out to be 2.1. Besides, the concentration in [4] worked out at 1000 nM; in data set [5] it was 1400 nM; in data set [12], 1200 nM. Moreover, the ED50 in data set [8] turned out to be 1 mg/kg.

For the compound `Cc1nc(C#Cc2ccccn2)cs1`, the logD in data set [2] was 1.9. Besides, the 50% inhibitory concentration (IC50) in data set [9] came to 53 nM. This compound also displayed a Ki in [10] of 48 nM.

The values are drawn from ChEMBL document CHEMBL1145097 (J Med Chem, 2003).
